In one data set the test system is Mus musculus. Nature of the data set: Toxicity in C57BL/6 mouse assessed as change in body weight at 2 mg/kg, ip administered daily for 9 days measured during compound dosing. The format is organism-based. Conditions: in vivo, 216 h. Put shortly: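 Female C57BL/6 mice, n=5/group, given 2 mg/kg ip daily in 5% DMSO vehicle, with a vehicle control group. Body weights recorded on set days over a 9-day study.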

Another data set deals with B16-F10. In words: Antitumor activity against mouse B16F10 cells implanted in C57BL/6 mouse assessed as reduction in lung metastasis at 2 mg/kg, ip administered daily for 1 to 14 days by microscopic method. The class given is functional, organism-based. The essentials:
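Female C57BL/6 mice, 6–8 weeks old, injected via tail vein with 2x10^5 B16F10 cells on day 0. Dosing 2 mg/kg ip daily on days 1–14, in 5% DMSO vehicle, with a vehicle control group. Total black lung nodules counted under microscopy on day 14, n=11/group.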

A short description of data set [1]: Cytotoxicity against mouse B16F10 cells measured after 2 days by MTS assay. The following applies: B16-F10, 48 h.
For data set [2], the species on record is Homo sapiens. Nature of the data set: Inhibition of topoisomerase 2 (unknown origin) assessed as DNA intercalation at 10 uM using supercoiled pHOT-1 DNA as substrate measured after 30 mins by agarose gel electrophoresis. The essentials:
(§1)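 Topoisomerase II drug screening kit. Supercoiled pHOT-1 plasmid incubated with topoisomerase II enzyme plus compound at 37 °C for 30 min, with 100 μM etoposide as positive control. Stopped with 10% SDS, then proteinase K for 15 min at 37 °C. Run on 1% agarose gel, stained with EtBr and viewed under UV.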

Data set [3] is filed under the species Homo sapiens. Nature of the data set: Inhibition of topoisomerase 2 (unknown origin) assessed as DNA intercalation at 100 uM using supercoiled pHOT-1 DNA as substrate measured after 30 mins by agarose gel electrophoresis. Put shortly:
as §1

Results on three compounds are retold here after ChEMBL document CHEMBL3872262, “Synthesis of novel C4-benzazole naphthalimide derivatives with potent anti-tumor properties against murine melanoma” (Bioorg Med Chem, 2017).

Activity calls are given as the source filed them. The rule behind the calls is not given here.

In general, IC50 refers to the concentration that gives 50% inhibition. Low readings indicate inhibition by little substance, high ones a need for much substance. Turning to `CN(C)CCN1C(=O)c2cccc3c(-c4nc5ccccc5o4)ccc(c23)C1=O`, the Activity entry in the data set with Mus musculus is “Non-Toxic”. Besides, the outcome with B16-F10 was Active. The same compound returned an IC50 in data set [1] of 7.8 µM. Besides, the inhibition entry in the data set filed under Homo sapiens [2] was “Active”.
`CN(C)CCN1C(=O)c2cccc3cc(N)cc(c23)C1=O` [AMONAFIDE] came in with an IC50 in data set [1] of 6.7 µM.
With `CN(C)CCN1C(=O)c2cccc3c(-c4nc5ccccc5s4)ccc(c23)C1=O`, the inhibition entry in the data set listed under Homo sapiens [3] and in the data set listed under Homo sapiens [2] was “Active” each time. For the same compound, in the data set with Mus musculus, the Activity entry is on record as “Non-Toxic”. For the same compound, in the data set on B16-F10, the outcome was Active. The compound also displayed an IC50 in data set [1] of 4.5 µM.
